Assay results reported in ChEMBL document CHEMBL1132973, “Design, synthesis, and antimicrobial activity of 6-O-substituted ketolides active against resistant respiratory tract pathogens” (2000).
≈ marks a conversion by molar mass, not a printed value.

What was measured:
Format in all cases: functional
Streptococcus pyogenes [1] = assay: In vitro antibacterial activity against Streptococcus pyogenes strain PIU 2548.
Procedure, shortened: (§1)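 MICs in µg/mL determined by agar dilution per NCCLS recommendations. Panel includes erythromycin-susceptible strains (S. aureus ATCC 6538P, S. pyogenes EES 61, S. pneumoniae ATCC 6303); ermA MLS_B-resistant S. aureus (A 5177 inducible, A 5278 constitutive); ermB strains (S. pyogenes 930, S. pneumoniae 5737); efflux strains (S. pyogenes PIU 2548 mefA, S. pneumoniae 5649 mefE); and β-lactamase-positive ampicillin-resistant H. influenzae DILL.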

Streptococcus pneumoniae [2] = assay: In vitro antibacterial activity against Streptococcus pneumoniae strain 5737.; procedure, shortened: as §1
Staphylococcus aureus [3] = assay: In vitro antibacterial activity against Staphylococcus aureus strain ATCC 6538P; procedure, shortened: as §1
Streptococcus pyogenes [4] = assay: In vitro antibacterial activity against Streptococcus pyogenes strain 930.; procedure, shortened: as §1
Staphylococcus aureus [5] = assay: In vitro antibacterial activity against Staphylococcus aureus strain A 5278.; procedure, shortened: as §1
Streptococcus pneumoniae [6] = assay: In vitro antibacterial activity against Streptococcus pneumoniae strain 5649.; procedure, shortened: as §1
Haemophilus influenzae = assay: In vitro antibacterial activity against Haemophilus influenzae strain DILL.; procedure, shortened: as §1
Streptococcus pneumoniae [7] = assay: In vitro antibacterial activity against Streptococcus pneumoniae strain ATCC 6303.; procedure, shortened: as §1
Staphylococcus aureus [8] = assay: In vitro antibacterial activity against Staphylococcus aureus strain A 5177.; procedure, shortened: as §1
Staphylococcus aureus [9] = assay: In vitro antibacterial activity against Staphylococcus aureus strain ATCC 6538P.; procedure, shortened: as §1
Streptococcus pyogenes [10] = assay: In vitro antibacterial activity against Streptococcus pyogenes strain EES 61.; procedure, shortened: as §1
Streptococcus pneumoniae [11] = assay: (§2) In vivo antibacterial activity against Streptococcus pneumoniae strain 6303
Staphylococcus aureus [12] = assay: (§3) In vivo antibacterial activity against Staphylococcus aureus strain 10649
Procedure, shortened: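 Mice were inoculated intravenously with a 100-fold LD50 of the organism, then dosed by oral gavage at 1 and 5 h post-inoculation across a dose range. Survival was monitored for 7 days. ED50 is the dose giving 50% survival of treated mice over the trial.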

Streptococcus pneumoniae [13] = assay: (§4) In vivo antibacterial activity against Streptococcus pneumoniae strain 5649
Staphylococcus aureus [14] = assay: as §3; remark: listed apart in the source
Streptococcus pneumoniae [15] = assay: as §4; remark: listed apart in the source
Procedure, shortened: (§5)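 Rat lung infection. Rats inoculated intratracheally with 0.5 mL bacterial suspension in 5% gastric hog mucin containing log 10⁶-10⁸ cfu. Dosed daily on days 1-3, starting 18 h post-inoculation. Lung bacterial burden measured by serial-dilution plating of lung homogenates on day 4. ED50, the dose giving a 2 log reduction versus vehicle-treated infected controls, was calculated from group means by linear regression.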

Streptococcus pyogenes [16] = assay: In vivo antibacterial activity against Streptococcus pyogenes strain C203
Streptococcus pneumoniae [17] = assay: (§6) In vivo antibacterial activity against Streptococcus pneumoniae strain 6396; procedure, shortened: as §5
Streptococcus pneumoniae [18] = assay: as §6; remark: listed apart in the source
Streptococcus pneumoniae [19] = assay: as §2; procedure, shortened: as §5; remark: listed apart in the source

SMILES	MIC (Streptococcus pyogenes [1]) [µg/mL]	MIC (Streptococcus pneumoniae [2]) [µg/mL]	MIC (Streptococcus pyogenes [4]) [µg/mL]	MIC (Staphylococcus aureus [5]) [µg/mL]	MIC (Streptococcus pneumoniae [6]) [µg/mL]	MIC (Haemophilus influenzae) [µg/mL]	MIC (Streptococcus pneumoniae [7]) [µg/mL]	MIC (Staphylococcus aureus [8]) [µg/mL]	MIC (Staphylococcus aureus [9]) [µg/mL]	MIC (Streptococcus pyogenes [10]) [µg/mL]	further results
CC[C@H]1OC(=O)[C@H](C)[C@@H](O[C@H]2C[C@@](C)(OC)[C@@H](O)[C@H](C)O2)[C@H](C)[C@@H](O[C@@H]2O[C@H](C)C[C@H](N(C)C)[C@H]2O)[C@](C)(O)C[C@@H](C)CN(C)[C@H](C)[C@@H](O)[C@]1(C)O [AZITHROMYCIN]											MIC (Streptococcus pneumoniae [11]): 0.12 µg/mL (≈ 0.16 µM); ED50 (Staphylococcus aureus [12]): 24.8 mg/kg; MIC (Streptococcus pneumoniae [13]): 16 µg/mL (≈ 21.4 µM); MIC (Staphylococcus aureus [14]): 0.78 µg/mL (≈ 1.04 µM); ED50 (Streptococcus pneumoniae [15]): 78.7 mg/kg; ED50 (Streptococcus pyogenes [16]): 6.1 mg/kg; MIC (Streptococcus pyogenes [16]): 0.06 µg/mL (≈ 0.0801 µM); MIC (Streptococcus pyogenes [16]; Streptococcus pyogenes, read-out: MIC): 0.06 µg/mL (≈ 0.0801 µM); ED50 (Streptococcus pneumoniae [17]): > 100 mg/kg; MIC (Streptococcus pneumoniae [18]): > 128 µg/mL
CC[C@H]1OC(=O)[C@H](C)C(=O)[C@H](C)[C@@H](O[C@@H]2O[C@H](C)C[C@H](N(C)C)[C@H]2O)[C@](C)(OCC=Cc2cnc3ccccc3c2)C[C@@H](C)C(=O)[C@H](C)[C@H]2NC(=O)O[C@@]21C [CETHROMYCIN]	0.125 (≈ 0.163 µM)	0.25 (≈ 0.326 µM)	1 (≈ 1.31 µM)	> 100	0.25 (≈ 0.326 µM)	2 (≈ 2.61 µM)	0.004 (≈ 0.00522 µM)	0.05 (≈ 0.0653 µM)	0.05 (≈ 0.0653 µM)	0.004 (≈ 0.00522 µM)	
CC[C@H]1OC(=O)[C@H](C)[C@@H](O[C@H]2C[C@@](C)(OC)[C@@H](O)[C@H](C)O2)[C@H](C)[C@@H](O[C@@H]2O[C@H](C)C[C@H](N(C)C)[C@H]2O)[C@](C)(O)C[C@@H](C)C(=O)[C@H](C)[C@@H](O)[C@]1(C)O [ERYTHROMYCIN]	32 (≈ 43.6 µM)	> 128	> 128	> 100	16 (≈ 21.8 µM)	8 (≈ 10.9 µM)	0.06 (≈ 0.0818 µM)	6.2 (≈ 8.45 µM)		0.06 (≈ 0.0818 µM)	
CC[C@H]1OC(=O)[C@H](C)C(=O)[C@H](C)[C@@H](O[C@@H]2O[C@H](C)C[C@H](N(C)C)[C@H]2O)[C@](C)(OC)C[C@@H](C)C(=O)[C@H](C)[C@H]2N(CCCCn3cnc(-c4cccnc4)c3)C(=O)O[C@]12C [TELITHROMYCIN]	2 (≈ 2.46 µM)	8 (≈ 9.85 µM)	8 (≈ 9.85 µM)	> 100			0.004 (≈ 0.00493 µM)			0.004 (≈ 0.00493 µM)	MIC (Streptococcus pneumoniae [11]): 0.004 µg/mL (≈ 0.00493 µM); ED50 (Staphylococcus aureus [12]): 12.5 mg/kg; ED50 (Streptococcus pneumoniae [19]): 34.1 mg/kg; MIC (Streptococcus pneumoniae [13]): 0.5 µg/mL (≈ 0.616 µM); MIC (Staphylococcus aureus [14]): 0.1 µg/mL (≈ 0.123 µM); ED50 (Streptococcus pneumoniae [15]): 25.8 mg/kg; ED50 (Streptococcus pneumoniae [17]): 26.7 mg/kg; MIC (Streptococcus pneumoniae [18]): 0.125 µg/mL (≈ 0.154 µM)

The next lines start with results.

MIC (Streptococcus pyogenes [1]) [µg/mL]	MIC (Streptococcus pneumoniae [2]) [µg/mL]	MIC (Streptococcus pyogenes [4]) [µg/mL]	MIC (Staphylococcus aureus [5]) [µg/mL]	MIC (Streptococcus pneumoniae [6]) [µg/mL]	MIC (Haemophilus influenzae) [µg/mL]	MIC (Streptococcus pneumoniae [7]) [µg/mL]	MIC (Staphylococcus aureus [8]) [µg/mL]	MIC (Staphylococcus aureus [9]) [µg/mL]	MIC (Streptococcus pyogenes [10]) [µg/mL]	SMILES	further results
32 (≈ 52.1 µM)	> 128	> 128	> 100	8 (≈ 13 µM)	> 128	4 (≈ 6.52 µM)	50 (≈ 81.5 µM)			C=CCO[C@@]1(C)C[C@@H](C)C(=O)[C@H](C)[C@@H](O)[C@](C)(O)[C@@H](CC)OC(=O)[C@H](C)C(=O)[C@H](C)[C@H]1O[C@@H]1O[C@H](C)C[C@H](N(C)C)[C@H]1O	MIC (Staphylococcus aureus [3]): 12.5 µg/mL (≈ 20.4 µM)
2 (≈ 3.13 µM)	> 64	> 64	> 100	0.25 (≈ 0.391 µM)	64 (≈ 100 µM)	0.5 (≈ 0.783 µM)	1.56 (≈ 2.44 µM)	0.78 (≈ 1.22 µM)	0.25 (≈ 0.391 µM)	C=CCO[C@@]1(C)C[C@@H](C)C(=O)[C@H](C)[C@H]2NC(=O)O[C@]2(C)[C@@H](CC)OC(=O)[C@H](C)C(=O)[C@H](C)[C@H]1O[C@@H]1O[C@H](C)C[C@H](N(C)C)[C@H]1O	
0.1 (≈ 0.135 µM)	16 (≈ 21.6 µM)	100 (≈ 135 µM)	> 100	0.25 (≈ 0.337 µM)	16 (≈ 21.6 µM)	0.03 (≈ 0.0405 µM)	0.2 (≈ 0.27 µM)	0.2 (≈ 0.27 µM)	0.2 (≈ 0.27 µM)	CC[C@H]1OC(=O)[C@H](C)C(=O)[C@H](C)[C@@H](O[C@@H]2O[C@H](C)C[C@H](N(C)C)[C@H]2O)[C@@](C)(OC/C=C/c2cnc3ccccc3c2)C[C@@H](C)C(=O)[C@H](C)[C@@H](O)[C@]1(C)O	
2 (≈ 2.9 µM)	64 (≈ 92.8 µM)	64 (≈ 92.8 µM)	> 100	2 (≈ 2.9 µM)	128 (≈ 186 µM)	0.25 (≈ 0.362 µM)	1.56 (≈ 2.26 µM)	1.56 (≈ 2.26 µM)	0.25 (≈ 0.362 µM)	CC[C@H]1OC(=O)[C@H](C)C(=O)[C@H](C)[C@@H](O[C@@H]2O[C@H](C)C[C@H](N(C)C)[C@H]2O)[C@](C)(OC/C=C/c2ccccc2)C[C@@H](C)C(=O)[C@H](C)[C@@H](O)[C@]1(C)O	
0.25 (≈ 0.35 µM)	64 (≈ 89.5 µM)	64 (≈ 89.5 µM)	> 100	0.25 (≈ 0.35 µM)	4 (≈ 5.6 µM)	0.03 (≈ 0.042 µM)	0.1 (≈ 0.14 µM)	0.1 (≈ 0.14 µM)	0.03 (≈ 0.042 µM)	CC[C@H]1OC(=O)[C@H](C)C(=O)[C@H](C)[C@@H](O[C@@H]2O[C@H](C)C[C@H](N(C)C)[C@H]2O)[C@](C)(OC/C=C/c2ccccc2)C[C@@H](C)C(=O)[C@H](C)[C@H]2NC(=O)O[C@@]21C	
